# Calls of active or inactive are those of the source.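 Rule for the calls, unless noted: active = inhibition of the reporter signal at or above 50%; inactive = inhibition below 50%.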
# Experiments:
# [1] = inhibitors of TNFa-induced NFkB p65 translocation, primary screen, imaging, HUVEC, MLSMR starter and 10KST1 sets (AID 438;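 active = inhibition above 20% together with a positive visual image hit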;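 note: compound added about 3h40 before a 20 min TNFalpha stimulation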;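 for inhibition: signal is the nuclear over cytoplasmic p65 intensity ratio per well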); conditions: HUVEC TNFa-induced p65 nuclear translocation; cell count: measured here: nuclei count (cytotoxicity indicator), at 2.08 µM; inhibition: at 2 µM, stronger effect = higher value, 0% TNFa-plus-vehicle, 100% no-TNFa wells
# [2] = reduction of polyQ htt aggregates in cells – imaging, exon1htt(103Q)mCFP cells, high-content imaging, primary screen (AID 483;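 active = visual image review flags a hit and inhibition of aggregation exceeds 20%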;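 note: compound exposure lasted 3 days before fixation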;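 for nuclei count: percent of the per-plate median nuclei count of sample wells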); conditions: exon1htt(103Q)mCFP cell line, aggregate imaging, at 2 µM; inhibition of aggregation: stronger effect = higher value; nuclei count: measured here: cell count, toxicity
# [3] = endothelial E-selectin expression blockers – imaging, HUVEC, immunofluorescence, MLSMR starter and 10KST1 sets, primary screen (AID 487;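 active = visually confirmed hit in the image check and inhibition above 20%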;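 for inhibition: signal is fraction of cell area covered by stained E-selectin grains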;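 for nuclei count: 100% = median nuclei count of all wells on the same plate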); conditions: HUVEC TNFalpha-induced E-selectin immunofluorescence imaging, at 2 µM; inhibition: stronger effect = higher value; nuclei count: measured here: cell number, toxicity
# [4] = biological target: Voltage-gated potassium channel subunit beta-2 (Rattus norvegicus) (UniProt P62483); test: inhibitors of rat Kvbeta2 reductase activity – biochemical, NADPH fluorescence, primary screen (AID 622;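 active = fluorescence slope higher than the sample average by over 3 SD, cut at about -0.22 in these data, passing the limit was not always enough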;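 note: slope of raw intensity against log time taken from 70 to 1610 s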); conditions: recombinant KvBeta, 4-cyanobenzaldehyde reduction, at 10 µM, stronger effect = higher value
# Voltage-gated potassium channel subunit beta-2 (Rattus norvegicus), sequence (P62483 whole entry, looked up): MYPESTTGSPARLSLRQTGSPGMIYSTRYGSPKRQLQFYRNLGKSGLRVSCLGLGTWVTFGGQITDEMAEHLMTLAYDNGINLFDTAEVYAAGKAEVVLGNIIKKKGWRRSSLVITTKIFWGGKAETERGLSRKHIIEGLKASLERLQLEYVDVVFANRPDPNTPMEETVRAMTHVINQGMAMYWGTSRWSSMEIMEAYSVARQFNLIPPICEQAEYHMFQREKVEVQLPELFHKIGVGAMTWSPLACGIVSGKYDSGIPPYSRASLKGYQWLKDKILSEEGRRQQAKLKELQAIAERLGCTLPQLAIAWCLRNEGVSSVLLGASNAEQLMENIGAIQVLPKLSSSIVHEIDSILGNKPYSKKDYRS
# [5] = biological target: Voltage-gated potassium channel subunit beta-2 (Rattus norvegicus) (UniProt P62483); test: enhancers of rat Kvbeta2 NADPH turnover – biochemical, NADPH fluorescence, primary screen (AID 623;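 active = NADPH fluorescence slope more negative than the mean of all samples by about 3 SD, 99.7% confidence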;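 note: fluorescence intensity change per second fitted from 20 to 320 s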); conditions: Recombinant KvBeta, NADPH fluorescence decrease slope, 10 min; at 10 µM; stronger effect = lower value
# [6] = biological target: Muscarinic acetylcholine receptor M4 (Homo sapiens) (UniProt P08173); test: M4-linked GIRK flux change, two-sided – cell-based, HEK293 M4/GIRK, thallium flux, BTC-AM, M4 allosteric agonist project, primary screen (AID 625;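 active = fluorescence slope after compound addition differing from the mean of all tested samples at 99.7% confidence, mostly higher but some lower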;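 note: thallium influx through GIRK channels coupled to M4 in HEK293 cells with BTC-AM dye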); conditions: at 10 µM, actives lie on both sides
# Muscarinic acetylcholine receptor M4 (Homo sapiens), sequence (P08173 whole entry, looked up): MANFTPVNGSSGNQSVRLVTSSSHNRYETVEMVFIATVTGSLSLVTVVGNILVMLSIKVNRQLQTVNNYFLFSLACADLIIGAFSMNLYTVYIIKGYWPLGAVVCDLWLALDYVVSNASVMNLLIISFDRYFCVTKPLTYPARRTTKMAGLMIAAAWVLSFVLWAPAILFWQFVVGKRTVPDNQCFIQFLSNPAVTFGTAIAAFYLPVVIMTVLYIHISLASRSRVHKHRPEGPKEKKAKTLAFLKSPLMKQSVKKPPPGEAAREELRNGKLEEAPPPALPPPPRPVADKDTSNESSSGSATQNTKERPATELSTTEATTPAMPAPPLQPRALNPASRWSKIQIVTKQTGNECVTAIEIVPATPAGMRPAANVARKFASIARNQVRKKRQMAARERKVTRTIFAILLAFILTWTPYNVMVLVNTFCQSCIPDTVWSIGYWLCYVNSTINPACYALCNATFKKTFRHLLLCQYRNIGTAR
# Procedure, shortened: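 Material: M4/GIRK1/GIRK2 stable HEK293 cell line. Medium: pH 7.3 thallium assay buffer. Dosing: single compound concentration, 10 µM final. Schedule: 1 h dye loading, 2 min kinetic read. Measured by: kinetic fluorescence with BTC-AM dye. Read-out: post-addition slope, 15–24 s, of baseline-normalized fluorescence. Benchmarks: carbachol and DMSO controls.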
# [7] = blockers of RIG-like receptor reporter activation – cell-based, Sendai virus stimulus, luciferase, 10K MLSCN set, TLR/RLR signaling modifier project, primary screen (AID 602276;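 active = inhibition at or above 50% at 10 µM; inactive = inhibition below 50%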;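 note: firefly luciferase from ISG56 promoter only with Renilla not read in this screen; 0% = Sendai virus plus DMSO and 100% = medium plus DMSO without virus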); conditions: HEK293 RL24 IRF3 luciferase reporter, at 10 µM, stronger effect = higher value
# [8] = TLR3 IRF3 reporter activation blockers – cell-based, poly I:C stimulus, luciferase, 10K MLSCN set, primary screen (AID 602277); conditions: HEK293-TLR3 RL24 IRF3 luciferase reporter, at 10 µM, stronger effect = higher value
Structure (SMILES),cell count [1],inhibition [1],inhibition of aggregation [2],nuclei count [2] [%],inhibition [3],nuclei count [3] [%],fluorescence slope [4],NADPH fluorescence slope [5],fluorescence slope [6],inhibition [7],inhibition [8]
CCOC(=O)C1CCCN(S(=O)(=O)c2cccs2)C1 (stereo not drawn),243,11.2% (inactive),-5.5% (inactive),95.8,-8.8% (inactive),95.2,-0.479 (inactive),1.6e-05 (inactive),0.00471 (inactive),-3.56% (inactive),4.98% (inactive)
O=C(CCCCC(=O)NCc1cccs1)NCc1cccs1,681,-12.6% (inactive),-3.7% (inactive),110,0.6% (inactive),88.9,-0.571 (inactive),3.2e-05 (inactive),0.00493 (inactive),-6.61% (inactive),0.312% (inactive)
O=C(N1CCN(Cc2ccccc2)CC1)C12CC3CC(CC(C3)C1)C2,530,-4.3% (inactive),2% (inactive),88.3,-15.4% (inactive),92.7,-0.327 (inactive),-4.6e-05 (inactive),0.00533 (inactive),17% (inactive),8.52% (inactive)
O=C(CCCC(=O)N(CC(=O)NC1CCCCC1)Cc1ccc2c(c1)OCO2)Nc1ccccn1,395,4.2% (inactive),-3% (inactive),91,-237% (inactive),110,-0.479 (inactive),3.7e-05 (inactive),0.00636 (inactive),15.4% (inactive),25.3% (inactive)
COc1ccccc1C(=O)Nc1ccccc1C(=O)N1CCCC1,675,-6.5% (inactive),-2.4% (inactive),108,-95.5% (inactive),115,-0.583 (inactive),-5.2e-05 (inactive),0.00691 (inactive),15.4% (inactive),17% (inactive)
CCOC(=O)c1cnc(-n2nc(C)cc2C)nc1NC(C)c1ccccc1 (stereo not drawn),605,-9.5% (inactive),8.7% (inactive),94.4,13.2% (inactive),93.5,-0.57 (inactive),-9.1e-05 (inactive),0.00529 (inactive),8.07% (inactive),0.674% (inactive)
O=C(CCNC(=O)Cn1ccc2ccccc2c1=O)NCCN1CCc2ccccc2C1,337,0.5% (inactive),16.2% (inactive),77.2,-26.8% (inactive),111,-0.474 (inactive),-0.000226 (inactive),0.00569 (inactive),-3.36% (inactive),11.4% (inactive)
CC(=O)Nc1ccc(S(=O)(=O)n2nc(C)cc2C)cc1,495,-20.7% (inactive),-16.2% (inactive),108,-163% (inactive),105,-0.546 (inactive),-0.000136 (inactive),0.00409 (inactive),10% (inactive),7.63% (inactive)
Cc1nc(/N=C\N(C)C)sc1C(=O)Nc1ccccc1,602,1.5% (inactive),-11.8% (inactive),113,-27.8% (inactive),97.5,-0.306 (inactive),-2e-05 (inactive),0.00595 (inactive),-2.68% (inactive),-18.9% (inactive)
Oc1ccccc1C1=Nc2nc3ccccc3n2C(c2ccccc2)C1 (stereo not drawn),579,6.8% (inactive),3.6% (inactive),107,-49.5% (inactive),102,-0.539 (inactive),-7.3e-05 (inactive),0.00255 (inactive),-38.4% (inactive),-68.7% (inactive)
N#Cc1ccc(CSc2nnc(-c3cnccn3)o2)cc1,489,-15% (inactive),-20.4% (inactive),106,-60.9% (inactive),105,-0.555 (inactive),-5.1e-06 (inactive),0.00528 (inactive),2.28% (inactive),5.14% (inactive)
O=C(CN(c1ccc(F)cc1)S(=O)(=O)c1ccc2c(c1)OCCO2)NCC1CCCO1 (stereo not drawn),472,0.8% (inactive),-6.6% (inactive),92.4,-58.6% (inactive),107,-0.453 (inactive),-4.3e-05 (inactive),0.00466 (inactive),17% (inactive),24.3% (inactive)
CCOC(=O)C(C)Sc1nc2c(cnn2-c2ccc(C)cc2)c(=O)[nH]1 (stereo not drawn),239,-1.3% (inactive),6.8% (inactive),102,11.9% (inactive),110,-0.503 (inactive),8.8e-05 (inactive),0.00678 (inactive),6.58% (inactive),8.01% (inactive)

# — PubChem BioAssay
